For series [1], the system named is Human immunodeficiency virus 1. Nature of the series: Antiviral activity against HIV 1 in HeLa-CD4/CCR5 cells assessed as inhibition of viral infectivity after 48 hrs by MAGI assay. The series is classed as functional, organism-based. The conditions noted are these: Human immunodeficiency virus 1, MAGI-CCR5, 48 h. In a few lines: (§1)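 HeLa-CD4/CCR5-LTR/β-gal target cells at 10⁴ cells/well, plated the day before infection; inoculated with virus at 60 MAGI U/well and cultured with graded compound concentrations in fresh medium. After 48 h, X-Gal-stained blue cells were counted per well. EC50 (50% block of infection) was interpolated from the two concentrations bracketing 50% inhibition; three independent experiments.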

For series [2], the system named is Human immunodeficiency virus 1. Nature of the series: Antiviral activity against HIV 1 BaL in HeLa-CD4/CCR5 cells assessed as inhibition of viral infectivity after 48 hrs by MAGI assay. The following applies: Human immunodeficiency virus 1, BaL, MAGI-CCR5, 48 h. The series is classed as functional, organism-based. In short, it runs like this: as §1
Series [3] relates to Human immunodeficiency virus 1. Nature of the series: Ratio of PD 404182 EC50 to compound EC50 for HIV 1 BaL in HeLa-CD4/CCR5 cells assessed as inhibition of viral infectivity after 48 hrs by MAGI assay. The series is classed as functional.
In series [4] the test system is Human immunodeficiency virus 2. Nature of the series: Antiviral activity against HIV 2 EHO in HeLa-CD4/CCR5 cells assessed as inhibition of viral infectivity after 48 hrs by MAGI assay. The series is classed as functional, organism-based. The conditions noted are these: Human immunodeficiency virus 2, EHO, MAGI-CCR5, 48 h. In a few lines:
as §1

For series [5], the system named is Human immunodeficiency virus 2. Put plainly: Ratio of PD 404182 EC50 to compound EC50 for HIV 2 ROD in HeLa-CD4/CCR5 cells assessed as inhibition of viral infectivity after 48 hrs by MAGI assay. The series is classed as functional, ISOLATE ROD.
The subject of series [6] is Human immunodeficiency virus 2. Nature of the series: Ratio of PD 404182 EC50 to compound EC50 for HIV 2 EHO in HeLa-CD4/CCR5 cells assessed as inhibition of viral infectivity after 48 hrs by MAGI assay. The series is classed as functional.
Series [7] deals with Human immunodeficiency virus 2. Put plainly: Antiviral activity against HIV 2 ROD in HeLa-CD4/CCR5 cells assessed as inhibition of viral infectivity after 48 hrs by MAGI assay. The series is classed as functional, organism-based. The conditions noted are these: Human immunodeficiency virus 2, ISOLATE ROD, MAGI-CCR5, 48 h. In short, it runs like this:
as §1

In series [8] the test system is Human immunodeficiency virus 1. Nature of the series: Ratio of PD 404182 EC50 to compound EC50 for HIV 1 NL4-3 in HeLa-CD4/CCR5 cells assessed as inhibition of viral infectivity after 48 hrs by MAGI assay. The series is classed as functional.
In series [9] the test system is Human immunodeficiency virus 1. Put plainly: Antiviral activity against HIV 1 NL4-3 in HeLa-CD4/CCR5 cells assessed as inhibition of viral infectivity after 48 hrs by MAGI assay. The series is classed as functional, organism-based. The following applies: Human immunodeficiency virus 1, NL4-3, MAGI-CCR5, 48 h. In short, it runs like this:
as §1

In a further series the test system is HeLa. Put plainly: Cytotoxicity against human HeLa cells expressing CD4/CCR5 at 10 uM. The series is classed as cell-based.
Series [10] in a line: Therapeutic index, ratio of CC50 for HeLa-CD4/CCR5 cells to EC50 for HIV 1 in HeLa-CD4/CCR5 cells assessed as inhibition of viral infectivity. The series is classed as cell-based. The following applies: human, read-out: Ratio CC50/EC50.
The nature of series [11]: Cytotoxicity against human HeLa cells expressing CD4/CCR5. The series is classed as cell-based.

The structures appear in SMILES notation. Some results are limits rather than exact numbers.

For orientation: EC50 means the concentration giving half of the maximal effect. For orientation: CC50 means the concentration at which the toxic effect on the cells reaches its halfway point. Low readings indicate greater toxicity to the cells, high ones lower toxicity to the cells.

`CC1(C)CN=C2c3ccccc3SC(=N)N2C1`: in series [1], the concentration for a half-maximal effect (EC50) turned out to be 240 nM.
On the same count and under the same terms, with `N=C1Sc2cc(Br)ccc2C2=NCC3(CCN(C(N)=O)CC3)CN12` the figure was greater than 10000 nM; with `N=C1Sc2cc(Br)ccc2C2=NCCCN12`, 250 nM.
On the same count and under the same terms, with `N=C1Sc2cc(-c3cc4ccccc4o3)ccc2C2=NCCCN12` the figure was 200 nM; with `N=C1Sc2cc(-c3ccsc3)ccc2C2=NCCCN12`, 220 nM.
For `N=C1Sc2cc(-c3cc4ccccc4s3)ccc2C2=NCCCN12`, in series [1], the concentration for a half-maximal effect (EC50) amounted to 260 nM.
As to `N=C1Sc2cc(-n3cccn3)ccc2C2=NCCCN12`, in [1], the EC50 was 420 nM.
Turning to `N=C1Sc2cc(-n3ccnc3)ccc2C2=NCCCN12`, the EC50 in series [1] came to 5120 nM.
For the molecule `N=C1Sc2cc(Br)ccc2C2=NCC3(CCCCC3)CN12`, the half-maximal effective concentration (EC50) in series [1] amounted to 250 nM.
On the same count and under the same terms, under `N=C1Sc2cc(Br)ccc2C2=NCC3(CCOCC3)CN12` stands 1730 nM; under `COc1ccc(CN2CCC3(CC2)CN=C2c4ccc(Br)cc4SC(=N)N2C3)cc1`, 1450 nM.
For `COC(=O)N1CCC2(CC1)CN=C1c3ccc(Br)cc3SC(=N)N1C2`, in [1], the 50% effective concentration (EC50) was found to be 440 nM.
Consider `CC(=O)N1CCC2(CC1)CN=C1c3ccc(Br)cc3SC(=N)N1C2`, for which, in series [1], the half-maximal effective concentration (EC50) was found to be 2740 nM.
In the case of `CS(=O)(=O)N1CCC2(CC1)CN=C1c3ccc(Br)cc3SC(=N)N1C2`, in series [1], the concentration giving a half-maximal response (EC50) is 1810 nM.
Regarding `COc1cc(-c2ccc3c(c2)SC(=N)N2CCCN=C32)cc(OC)c1OC`, the EC50 in series [1] turned out to be 250 nM.
Take `COc1ccc(-c2ccc3c(c2)SC(=N)N2CCCN=C32)cc1Cl`: the concentration for a half-maximal effect (EC50) in series [1] was determined as 320 nM.
Same read-out and setting: under `COc1ccc(Cl)cc1-c1ccc2c(c1)SC(=N)N1CCCN=C21` stands 480 nM; under `N=C1Sc2cc(-c3ccc4ccccc4c3)ccc2C2=NCCCN12`, 200 nM; under `N=C1Sc2cc(-c3cccc4ccccc34)ccc2C2=NCCCN12`, 390 nM.
For `N=C1Sc2cc(-c3ccc4c(c3)OCO4)ccc2C2=NCCCN12`, the EC50 in series [2] was determined as 130 nM; in [4], 140 nM; in series [1], 150 nM; in [7], 100 nM; in [9], 230 nM. Further, the Ratio EC50 was found to be 3 in series [3], 3 in [5], 2 in [6] and 2 in series [8].
`N=C1Sc2cc(-c3ccc4c(c3)OCCO4)ccc2C2=NCCCN12`: the EC50 in series [1] amounted to 260 nM.
As to `N=C1Sc2cc(-c3ccc4ncccc4c3)ccc2C2=NCCCN12`, the half-maximal effective concentration (EC50) in series [1] was found to be 250 nM.
Regarding `N=C1Sc2cc(-c3ccc4c(C(=O)C(F)(F)F)c[nH]c4c3)ccc2C2=NCCCN12`, the EC50 in series [1] was greater than 1000 nM. The Activity result in the series with HeLa is recorded as “Toxic”.
Consider `N=C1Sc2cc(-c3ccc4[nH]cc(C(=O)C(F)(F)F)c4c3)ccc2C2=NCCCN12`, for which the EC50 in series [1] was greater than 1000 nM. Moreover, in the series on HeLa, the Activity entry is on record as “Toxic”.
With `N=C1Sc2cc(-c3cccnc3)ccc2C2=NCCCN12`, the EC50 in series [1] is 450 nM.
Regarding `N=C1Sc2cc(-c3ccncc3)ccc2C2=NCCCN12`, in [1], the EC50 was 540 nM.
Take `N=C1Sc2cc(-c3ccco3)ccc2C2=NCCCN12`: the EC50 in series [1] came out at 260 nM.
For `CSc1ccc(-c2ccc3c(c2)SC(=N)N2CCCN=C32)cc1`, the EC50 in series [1] was determined as 200 nM.
Still for that read-out and setting: under `N=C1Sc2cc(-c3ccc(OC(F)(F)F)cc3)ccc2C2=NCCCN12` stands 380 nM.
On to `COC(=O)c1cccc(-c2ccc3c(c2)SC(=N)N2CCCN=C32)c1`, for which, in [1], the EC50 stood at 390 nM.
`N#Cc1cccc(-c2ccc3c(c2)SC(=N)N2CCCN=C32)c1`: in series [1], the EC50 was 1170 nM.
In the case of `N=C1Sc2cc(-c3cccc([N+](=O)[O-])c3)ccc2C2=NCCCN12`, the EC50 in series [1] is 1260 nM.
With `CC(=O)Nc1cccc(-c2ccc3c(c2)SC(=N)N2CCCN=C32)c1`, the concentration giving a half-maximal response (EC50) in series [1] was greater than 10000 nM.
On the same count and under the same terms, under `CS(=O)(=O)Nc1cccc(-c2ccc3c(c2)SC(=N)N2CCCN=C32)c1` stands greater than 10000 nM.
`N=C1Sc2cc(-c3cccc(O)c3)ccc2C2=NCCCN12`: the EC50 in series [1] worked out at 2620 nM.
With `COc1cccc(-c2ccc3c(c2)SC(=N)N2CCCN=C32)c1`, the half-maximal effective concentration (EC50) in series [1] turned out to be 150 nM.
Take `CC(C)Oc1cccc(-c2ccc3c(c2)SC(=N)N2CCCN=C32)c1`: the EC50 in [1] is 320 nM.
For `N=C1Sc2cc(-c3cccc(-c4ccccc4)c3)ccc2C2=NCCCN12`, the EC50 in series [1] was determined as 1350 nM.
The same measure, in the same setting: with `COc1ccccc1-c1ccc2c(c1)SC(=N)N1CCCN=C21` the figure was 410 nM; with `N=C1Sc2cc(-c3ccccc3-c3ccccc3)ccc2C2=NCCCN12`, 320 nM.
As for `COc1ccc(-c2ccc3c(c2)SC(=N)N2CCCN=C32)cc1OC`, the EC50 in series [1] came out at 270 nM.
Still for that read-out and setting: with `N=C1Sc2cc(-c3ccccc3)ccc2C2=NCCCN12` the figure was 240 nM.
Turning to `COC(=O)c1ccc(-c2ccc3c(c2)SC(=N)N2CCCN=C32)cc1`, the concentration for a half-maximal effect (EC50) in [1] was 810 nM.
On the same count and under the same terms, with `N#Cc1ccc(-c2ccc3c(c2)SC(=N)N2CCCN=C32)cc1` the figure was 440 nM; with `N=C1Sc2cc(-c3ccc([N+](=O)[O-])cc3)ccc2C2=NCCCN12`, 460 nM.
Still for that read-out and setting: with `N=C1Sc2cc(-c3ccc(C(F)(F)F)cc3)ccc2C2=NCCCN12` the figure was 550 nM; with `N=C1Sc2cc(-c3ccc(C(N)=O)cc3)ccc2C2=NCCCN12`, 8710 nM; with `COc1ccc(-c2ccc3c(c2)SC(=N)N2CCCN=C32)cc1`, 240 nM.
Turning to `N=C1Sc2ccccc2C2=NCCCN12`, the EC50 came to 370 nM in [2]; 310 nM in [4]; 440 nM in [1]; 300 nM in series [7]; 380 nM in series [9]. Also, in [10], the selectivity ratio was greater than 200. In series [11], this molecule returned a CC50 greater than 100000 nM.
In the case of `CC(O)c1cccc(-c2ccc3c(c2)SC(=N)N2CCCN=C32)c1` (racemic), the concentration giving a half-maximal response (EC50) in series [1] amounted to 1190 nM.

The values are drawn from ChEMBL document CHEMBL2157882, “Structure-activity relationship study of pyrimido[1,2-c][1,3]benzothiazin-6-imine derivatives for potent anti-HIV agents” (Bioorg Med Chem, 2012).
